Screening data as filed in PubChem.
WT yeast gro inh: growth inhibition of WT yeast, mitochondrial fusion screen; mitochondrial fusion phenotypic screen, WT strain; inhibition, % at 10 µM; 190,000 tested, 2.1% active; in the data active = inhibition above about 58%; tested in S. cerevisiae
GRIN3A LBD mod: NR3A (human) ligand-binding domain modulation. Tm shift relative to glycine control, % at 25 µM. 340,000 tested, 2.5% active. AID 1259313. NR3A LBD differential scanning fluorimetry, Tm shift; 0% = protein alone, 100% = glycine-bound protein;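 active = melting temperature shift of at least 10% of the positive control shift, at one fixed dose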
TbMetRS inhib: blocks T. brucei methionyl-tRNA synthetase activity; purified T. brucei MetRS, ATP depletion, Kinase-Glo luminescence; inhibition, % at 11.9 µM; 360,000 tested, 0.4% active; AID 624268;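 active = inhibition above a per-plate cutoff of the control wells' mean inhibition plus 3 SD, cut at about 5.5% in these data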;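 also: 0% = DMSO wells median and 100% = median of wells with control inhibitor compound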
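Material: parasite MetRS enzyme / Replication: singlicate, one well per compound / Signal: luminescence of leftover ATP / Schedule: 2 h aminoacylation at 25 °C after 15 min preincubation / Medium: HEPES-MgCl2-KCl buffer plus DTT, spermine, BSA, pyrophosphatase / Doses: 11.9 µM single point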
EBV gp42 block: blocks Epstein-Barr virus glycoprotein 42 binding; Fluorescence polarization binding assay, mP read-out; inhibition, % (tested at 21.74 µM); 220,000 tested, 0.42% active; AID 1085; in the data active = inhibition above about 50%
Target sequence (Q1HVG2 whole entry, looked up): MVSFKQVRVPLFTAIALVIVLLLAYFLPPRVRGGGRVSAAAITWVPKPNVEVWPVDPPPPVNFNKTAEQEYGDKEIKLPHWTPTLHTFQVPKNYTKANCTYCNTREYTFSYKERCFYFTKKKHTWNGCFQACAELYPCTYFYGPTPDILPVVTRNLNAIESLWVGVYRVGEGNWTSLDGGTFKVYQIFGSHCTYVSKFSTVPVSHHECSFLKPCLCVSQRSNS
MPTP inh: inhibitors of mitochondrial permeability transition pore. isolated mouse mitochondria, Ca2+ swelling absorbance, 30 min. inhibition, % at 10 µM. 360,000 tested, 1.4% active. AID 602449;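 active = inhibition of 50% or more, scaled per plate between neutral and stimulator controls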;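 also: 0% = DMSO wells given calcium and 100% = 1 mM EGTA wells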
CHOP inhibitor: blocks CHOP induction under ER stress; CHO-K1 CHOP-promoter luciferase, tunicamycin-induced, 15-18 h; 220,000 tested, 3.8% active; inhibition, % at 10 µM;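 active = compounds that reduced the stress-induced luciferase reporter signal by more than about 70% of percent inhibition, limit read from the data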;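 also: 0% = tunicamycin plus vehicle and 100% = wells without tunicamycin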
Numbers without * were called inactive; . = not tested or not shown. Only some compounds are listed: those with a hit (about 6.4% of all), similar ones and a draw of the others.

SMILES | WT yeast gro inh | GRIN3A LBD mod | TbMetRS inhib | EBV gp42 block | MPTP inh | CHOP inhibitor
Cc1nccn1-c1c([N+](=O)[O-])c(=O)n(C)c2ccccc12 | . | -0.5 | -0.4 | -16.2 | 0.7 | 5.9
CCCc1ccc(OC(=O)c2cccs2)cc1 | 20.6 | 0.6 | 0.5 | 0.8 | -0.4 | -0.1
COC(=O)C(Nc1nccs1)(OC)C(F)(F)F (stereo not drawn) | -10.8 | -0.6 | -0.5 | 59.6* | 0.1 | 49.3
CCc1nnc(NS(=O)(=O)c2ccc(N=Cc3c(C)[nH]n(-c4ccc(Cl)cc4)c3=O)cc2)s1 | 30.4 | 12.6* | -1.1 | 10.4 | 6.9 | -8.0
CCN(CC)CCn1c2ccccc2c2nc(C)sc21 | -5.3 | 0.7 | -0.6 | -14.8 | -1.2 | 6.2
CC(C)(C)NC(=O)C(c1ccc(F)cc1)N(Cc1cccs1)C(=O)c1ccc(CN2CCOCC2)o1 (stereo not drawn) | -2.1 | 0.2 | -1.4 | -5.9 | -1.8 | -1.6
COc1cc(CNc2ccc(N3CCCC3)cc2)ccc1OCc1ccccc1 | -1.9 | -10.8 | 0.0 | 12.3 | 2.4 | -38.6
N#CSC(c1ccccc1)c1nc2ccccc2[nH]c1=O (stereo not drawn) | . | -0.7 | -1.0 | . | 0.8 | .
COc1ccc(/C=C/C(=O)c2ccc(NC(=O)c3cccs3)cc2)cc1OC | 36.6 | 16.1* | 0.2 | -13.0 | 0.8 | -234.2
CCCNc1nc(Nc2ccc(C)cc2)nc(N2CCCC2)n1 | 67.0 | -0.3 | -1.3 | -7.2 | 2.7 | 70.2*
COc1ccc(CC(=O)OCC(=O)N2N=C(c3ccccc3)CC2c2ccc(OC)cc2)cc1 (stereo not drawn) | -17.1 | -0.7 | -0.7 | -14.2 | 0.9 | 5.0
C=CCn1c(-c2ccccc2)ccc(C#N)c1=O | 5.1 | 3.5 | 0.2 | -1.6 | 3.1 | 91.4*
CCOc1ccc(N(C)S(=O)(=O)c2ccc(C)c(C(=O)NCc3ccccc3OC)c2)cc1 | . | 1.1 | -0.2 | . | -1.4 | .
Cc1ccc([N+](=O)[O-])cc1S(=O)(=O)NCc1cccnc1 | -4.8 | 3.5 | 0.0 | -19.7 | -0.1 | -20.0
CC1CCN(c2ccccc2NC(=S)NC(=O)c2cccs2)CC1 | 57.8 | -4.9 | 0.0 | -4.9 | 3.0 | -4.6
O=[N+]([O-])c1ccc(Nc2cccc(F)c2)nc1 | 6.8 | 24.9* | -0.4 | -4.5 | 6.5 | 18.5
O=C(N/N=C/c1cccc(O)c1)c1ccc(NC(=O)c2cccc([N+](=O)[O-])c2)cc1 | -8.3 | 27.5* | 4.0 | -0.7 | 1.5 | 4.7
COc1ccc(/C=N/NC(=S)NCCc2ccccc2)cc1 | . | -2.4 | -1.5 | . | 0.0 | .
COc1ccc(C(=O)Nc2ccc(NC(=O)c3ccccc3OC)nc2)cc1 | . | 24.9* | -1.2 | . | 1.0 | .
COc1ccc(C(=O)Nc2ccc(NC(=O)c3cccc(OC)c3)cn2)cc1 | . | 37.7* | 0.0 | . | 1.5 | .
O=C(NCc1ccco1)c1cccnc1-c1nc2ccccc2s1 | 63.8* | 3.4 | -0.5 | -7.1 | 0.5 | -3.4
Cc1nc(CSc2nnc3scc(-c4ccccc4)n23)cs1 | -6.9 | -1.3 | -1.3 | -2.2 | 0.1 | -1.7
Cc1cc2c(cc1S(=O)(=O)N1CCN(c3ccccc3F)CC1)OCC(=O)N2 | . | 13.1* | 0.2 | . | -1.4 | .
Cc1cccc(NCC(=O)N/N=C/c2cccc(Br)c2)c1 | -0.4 | -20.0 | -0.7 | 0.6 | 1.6 | 83.7*
O=C(Nc1ccccc1C(=O)Nc1nnc(C(F)(F)F)s1)c1ccccc1Cl | . | 18.2* | -0.8 | -2.3 | 27.0 | 73.6*
SMILES | WT yeast gro inh | GRIN3A LBD mod | TbMetRS inhib | EBV gp42 block | MPTP inh | CHOP inhibitor
Cc1ccc(C)c(-c2cc(C(=O)Nc3sc(C)c(C)c3C(N)=O)c3ccccc3n2)c1 | 5.5 | 14.1* | -0.7 | -15.1 | 2.4 | 67.2
Cc1cc(C)n(-c2nc3ccccc3c3nc(C)nn23)n1 | 9.5 | 0.1 | -1.0 | -12.3 | -1.4 | 9.2
CCCOc1ccc(/C=N/Nc2ccccc2[N+](=O)[O-])c(O)c1 | 17.0 | -2.4 | 0.1 | -18.1 | 12.9 | 41.3
COC(=O)C(NC(C)=O)(Nc1ccc(Br)cn1)C(F)(F)F (stereo not drawn) | 0.5 | -0.4 | -0.2 | -14.6 | -0.3 | 15.6
O=C(CCN1C(=O)c2ccncc2C1=O)Nc1ccc(F)cc1 | -2.5 | 1.0 | -0.4 | -2.3 | -0.9 | -6.3
COC(=O)c1ccc(CN2C(=O)C3CCCCC3C2=O)o1 (stereo not drawn) | 8.3 | -0.1 | 0.0 | -7.8 | -0.8 | 2.9
FC(F)(F)c1cc(C(F)(F)F)n2nc(-c3sccc3-n3cccc3)cc2n1 | -24.0 | -1.3 | -0.7 | -21.0 | -3.9 | -20.1
